Source: paper PMC5200953 (Dalton transactions (Cambridge, England : 2003), 2015)
“Also recorded” adds a separate entry of the source.

Tests used:
[1] = tested on: sstr2-transfected HCT116 cells; assay: Cellular internalization assay; format: cell-based
[2] = Biodistribution in mice bearing subcutaneous sstr2-transfected HCT116 tumours; format: in vivo; settings: mouse, n = 4; for tissue uptake at 1 h: 1 h p.i.; for tissue uptake at 4 h: 4 h p.i.; for tissue uptake at 24 h: 24 h p.i.
Summary of the method: (§1)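 Mice with subcutaneous sstr2-transfected HCT116 tumours received the 64Cu-labelled test conjugate. Activity was measured in blood, liver, kidney, muscle, bone, adrenal, pancreas and tumour at 1, 4 and 24 h p.i. A blocking group received co-administered Y3-TATE, assessed at 4 h p.i. Tumour-to-blood, -muscle, -kidney and -liver ratios were calculated. n = 4 per group; P-values were reported for group comparisons.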

[3] = tested on: sstr2-transfected HCT116 tumours; assay: as above; format: in vivo
Summary of the method: as §1

[4] = PET/CT imaging at 2 h p.i. in mice bearing sstr2-transfected HCT116 xenografts; format: in vivo; settings: mouse, tumour, tumour standard uptake value (SUV), n = 2
Summary of the method: (§2)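 PET/CT imaging was done at 2 h p.i. with the 64Cu-labelled test conjugate. Mice bore subcutaneously implanted sstr2-transfected HCT116 xenografts. The blocked mouse was co-administered Y3-TATE (10 mg/kg). Tumour standard uptake value (SUV) was read from the images.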

[5] = tested on: sstr2-transfected HCT116 tumours; assay: as above; format: in vivo; settings: with the exception of kidneys
Summary of the method: as §2

For C[C@@H](O)[C@H](NC(=O)[C@@H]1CSSC[C@H](NC(=O)[C@@H](Cc2ccccc2)NC(=O)Cn2cc(CN3CCCN4CCN(CCCN(CP(=O)(O)O)CC4)CC3)nn2)C(=O)N[C@@H](Cc2ccc(O)cc2)C(=O)N[C@H](Cc2c[nH]c3ccccc23)C(=O)N[C@@H](CCCCN)C(=O)N[C@@H]([C@@H](C)O)C(=O)N1)C(=O)O (64Cu complex, metal not drawn) [Compound 6], the internalized ([1]; after 4 h, sstr2-transfected HCT116 cells) was 38 %ID/mg protein, the “surface bound, and thus internalized 6, blocked by excess Y3-TATE” value ([1]; cells pre-incubated with excess Y3-TATE, P < 0.0001, n = 3) was “More than 95%” and the “internalization, in words” value ([1]; sstr2-transfected HCT116 cells) was “internalized rapidly and specifically; also recorded: quickly bound to the cell surface, and was steadily internalized”. The tissue uptake at 1 h ([2]; adrenal, Adrenal uptake) was 1.14 ± 0.46 %ID/g, the tissue uptake at 4 h ([2]; adrenal, Adrenal uptake, blocked with co-administration of Y3-TATE) was 0.37 ± 0.05 %ID/g and the tissue uptake at 4 h ([2]; adrenal, Adrenal uptake) was 1.24 ± 0.4 %ID/g. The tissue uptake at 1 h ([2]; blood, Blood uptake) was 0.34 ± 0.13 %ID/g, the tissue uptake at 4 h ([2]; blood, Blood uptake, blocked with co-administration of Y3-TATE) was 0.22 ± 0.04 %ID/g and the tissue uptake at 4 h ([2]; blood, Blood uptake) was 0.2 ± 0.03 %ID/g. For the same molecule, the tissue uptake at 24 h ([2]; blood, Blood uptake) was 0.15 ± 0.06 %ID/g, the tissue uptake at 1 h ([2]; bone, Bone uptake) was 0.46 ± 0.16 %ID/g and the tissue uptake at 4 h ([2]; bone, Bone uptake, blocked with co-administration of Y3-TATE) was 0.2 ± 0.04 %ID/g. The tissue uptake at 4 h ([2]; bone, Bone uptake) was 0.5 ± 0.24 %ID/g, the tissue uptake at 24 h ([2]; bone, Bone uptake) was 0.35 ± 0.1 %ID/g and the tissue uptake at 1 h ([2]; kidney, Kidney uptake) was 15.9 ± 3.03 %ID/g. For the same molecule, the tissue uptake at 4 h ([2]; kidney, Kidney uptake, blocked with co-administration of Y3-TATE) was 16.1 ± 5.03 %ID/g, the tissue uptake at 4 h ([2]; kidney, Kidney uptake) was 21 ± 2.84 %ID/g and the tissue uptake at 24 h ([2]; kidney, Kidney uptake) was 14.7 ± 2.53 %ID/g. It also gave a tissue uptake at 1 h ([2]; liver, Liver uptake) of 1.13 ± 0.16 %ID/g, a tissue uptake at 4 h ([2]; liver, Liver uptake, blocked with co-administration of Y3-TATE) of 1.32 ± 0.3 %ID/g and a tissue uptake at 4 h ([2]; liver, Liver uptake) of 1.3 ± 0.1 %ID/g. The tissue uptake at 24 h ([2]; liver, Liver uptake) was 1.05 ± 0.1 %ID/g, the tissue uptake at 1 h ([2]; muscle, Muscle uptake) was 0.22 ± 0.15 %ID/g and the tissue uptake at 4 h ([2]; muscle, Muscle uptake, blocked with co-administration of Y3-TATE) was 0.09 ± 0.03 %ID/g. For the same molecule, the tissue uptake at 4 h ([2]; muscle, Muscle uptake) was 0.07 ± 0.02 %ID/g, the tissue uptake at 24 h ([2]; muscle, Muscle uptake) was 0.06 %ID/g and the tissue uptake at 1 h ([2]; pancreas, Pancreas uptake) was 6.71 ± 0.22 %ID/g. The tissue uptake at 4 h ([2]; pancreas, Pancreas uptake, blocked with co-administration of Y3-TATE) was 0.3 ± 0.07 %ID/g, the tissue uptake at 4 h ([2]; pancreas, Pancreas uptake) was 4.41 ± 0.95 %ID/g and the tissue uptake at 24 h ([2]; pancreas, Pancreas uptake) was 1.84 ± 0.64 %ID/g. For the same molecule, the tissue uptake at 1 h ([2]; tumour, Tumour uptake) was 4.73 ± 1.17 %ID/g, the tissue uptake at 4 h ([2]; tumour, Tumour uptake, blocked with co-administration of Y3-TATE) was 0.69 ± 0.22 %ID/g and the tissue uptake at 4 h ([2]; tumour, Tumour uptake) was 7.54 ± 1.43 %ID/g. The tissue uptake at 24 h ([2]; tumour, Tumour uptake) was 4.39 ± 1.71 %ID/g, the “kidney uptake, in words” value ([3]; 1, 4, and 24 h p.i.) was “consistently high uptake” and the “uptake in sstr2-expressing organs (adrenal, pancreas, tumour), in words” value ([3]; 1, 4, and 24 h p.i.) was “high tracer uptake”. The “blocking of tumour uptake by co-administered Y3-TATE” value ([3]; 4 h p.i., P < 0.0001, n = 4) was 91%, the “blocking of adrenal uptake by co-administered Y3-TATE” value ([3]; 4 h p.i., P = 0.0051, n = 4) was 70% and the “in vivo stability of the copper complex, in words” value ([3]; inferred from relatively low liver activity) was “reasonable in vivo stability”. For the same molecule, the “time of maximum tumour uptake” value ([3]; p.i., n = 4) was 4 h, the SUV at 2 h [4] was 2.25 ± 0.49 SUV and the “tumour uptake and contrast by PET/CT, in words” value [5] was “excellent tumour uptake and contrast”.
